Scp1 inh: Scp-1 phosphatase inhibitors, primary screen, biochemical, colorimetric, uHTS | Carboxy-terminal domain RNA polymerase II polypeptide A small phosphatase 1 (Homo … | Recombinant Scp1, phosphopeptide, malachite green phosphate absorbance | inhibition, % at 20 µM | actives 0.88% (n = 340,000) | AID 493091, 2011;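 active = inhibition above about 50% at 20 µM, limit read from the data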
Target sequence (Q9GZU7 76-261 limits assumed): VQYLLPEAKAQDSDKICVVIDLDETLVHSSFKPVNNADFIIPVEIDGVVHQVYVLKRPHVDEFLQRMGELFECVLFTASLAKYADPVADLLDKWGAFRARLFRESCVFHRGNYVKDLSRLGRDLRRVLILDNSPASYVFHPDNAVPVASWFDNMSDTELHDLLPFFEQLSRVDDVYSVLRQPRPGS
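Test system: SCP-1 phosphatase catalytic domain, residues 76-261; measured by: colorimetric phosphate reagent with accelerator and stabiliser, absorbance at 630 nm; timing: enzyme reaction 45 min at room temperature, colour 5 min, stabilisation 30 min; also added: Phosphorylated 17-residue peptide substrate; compound dosing: one concentration, 20 µM, with 1.0% DMSO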
LMPTP block: LMPTP phosphatase inhibitors, primary screen, biochemical, fluorescence intensity, uHTS | Low molecular weight phosphotyrosine protein phosphatase (Homo sapiens), P24666 | inhibition, % at 20 µM | recombinant LMPTP-A, OMFP fluorogenic substrate | AID 651560, 2012 | actives 0.22% (n = 360,000);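 active = compounds that cut the enzyme signal by at least half of the control window in the single-dose screen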
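Assay system: LMPTP-A enzyme. Input: 0.625 nM LMPTP-A final. Probe or stimulus: 400 µM OMFP. Compound dosing: single 20 µM dose. Schedule: 50 min dark incubation at room temperature. Detection: fluorescence intensity of OMFP turnover product. Read-out: percent inhibition versus substrate-only and uninhibited controls. Benchmarks: no-enzyme low control, uninhibited high control.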
PP5 primary: PP5 phosphatase inhibitors, primary screen, biochemical, fluorescence. purified PP5c, OMFP substrate fluorescence. Serine/threonine-protein phosphatase 5 (Homo sapiens), P53041. inhibition, % at 6.7 µM. actives 0.18% (n = 320,000);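 active = inhibition above the campaign's mean inhibition across all tested compounds plus 3 SD, cut at about 9.5% in these data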
Target sequence (P53041 whole entry, looked up): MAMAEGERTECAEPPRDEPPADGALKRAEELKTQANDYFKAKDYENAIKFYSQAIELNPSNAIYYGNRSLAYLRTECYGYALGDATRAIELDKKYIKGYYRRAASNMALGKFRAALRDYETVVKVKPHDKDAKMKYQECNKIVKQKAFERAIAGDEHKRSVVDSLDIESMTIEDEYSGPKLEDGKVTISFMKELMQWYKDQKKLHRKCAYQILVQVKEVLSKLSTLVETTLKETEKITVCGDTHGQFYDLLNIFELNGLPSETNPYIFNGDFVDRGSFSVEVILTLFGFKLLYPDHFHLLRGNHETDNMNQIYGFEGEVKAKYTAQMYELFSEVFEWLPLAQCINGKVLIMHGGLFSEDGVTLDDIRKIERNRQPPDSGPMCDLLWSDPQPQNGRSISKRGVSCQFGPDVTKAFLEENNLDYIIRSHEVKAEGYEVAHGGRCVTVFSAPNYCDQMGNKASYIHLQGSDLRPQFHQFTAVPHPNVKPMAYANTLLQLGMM
STEP block: STEP phosphatase inhibitors, primary screen, biochemical, fluorescence intensity, uHTS; recombinant STEP, OMFP fluorogenic substrate; actives 0.25% (n = 360,000); inhibition, % at 20 µM;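 active = inhibition at 20 µM, scaled per plate between control wells, above about 37%, limit read from the data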
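material = STEP tyrosine phosphatase | reagent = fluorogenic phosphatase substrate OMFP at 25 µM final | doses = single compound dose of 20 µM, 1% DMSO final | schedule = 20 min reaction, room temperature, in the dark | measured by = fluorescence, 480/540 nm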
PP1 counter: PP1-alpha phosphatase inhibitors, primary screen, counter-screen for PP5 inhibitor project, biochemical, fluorescence, OMFP substrate, single point; inhibition, % at 6.7 µM; AID 2235, 2010; actives 0.9% (n = 320,000); purified PP1alpha;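 active = inhibition above the mean inhibition of all tested compounds plus 3 SD, computed separately for each screening campaign, cut at about 15% in these data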
Scp-1 conf: Scp-1 phosphatase inhibitors, retest, confirmation, biochemical, colorimetric, single concentration. shares compounds with Scp1 inh. recombinant SCP-1 catalytic domain, phosphate release, malachite green absorbance. inhibition, % at 20 µM. actives 61% (n = 2,500)
MG interference: colorimetric readout interference by compounds, confirmation, artefact control for Scp-1 inhibitor project, biochemical, single concentration; shares compounds with Scp1 inh; Colorimetric interference counterscreen, malachite green absorbance 630 nm; apparent inhibition (interference), % at 20 µM; 2,500 tested, under 10 active; AID 540313, 2011;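 note: compounds added after enzyme reaction finished so only phosphate colour detection is probed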
Scp1 DSF: Scp-1 binding by thermal shift, confirmation, orthogonal assay for Scp-1 inhibitor project, biophysical, differential scanning fluorimetry. thermal shift relative to vanadate control, % at 40 µM. actives 25% (n = 1,500). Recombinant SCP1, Sypro Orange thermal shift Tm. AID 540329, 2011. shares compounds with Scp1 inh;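 active = substances whose mean melting-temperature shift, as a percentage of the reference inhibitor's shift, reaches about 5.3%, limit read from the data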
A number is an active result; . = inactive; / = no result given. The list is not random: actives were taken first. Their share in the collection is about 1.9%.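 Rule for the calls, unless noted: active = inhibition of at least 30% at 20 µM; inactive = the rest.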

SMILES | Scp1 inh | LMPTP block | PP5 primary | STEP block | PP1 counter | Scp-1 conf | MG interference | Scp1 DSF
O=C(N/N=C/c1ccc2c(c1)OCO2)c1sc2cc(Cl)ccc2c1Cl | . | . | . | . | . | / | / | /
COCCCn1c(SCC(=O)NC2CCCCC2)nc2ccccc2c1=O | . | . | . | . | . | / | / | /
Cc1ccc(S(=O)(=O)N2C(c3ccc(Cl)c(Cl)c3)CC=C(C(=O)O)C2c2ccc(Cl)cc2)cc1 (stereo not drawn) | / | . | / | / | / | / | / | /
CCOC(=O)c1sc2nc(CSc3ccccc3Cl)[nH]c(=O)c2c1C | . | . | . | . | . | / | / | /
Cc1c(NS(=O)(=O)c2cc(C(=O)NCCN(C)C)ccc2Cl)c(=O)n(-c2ccccc2)n1C | 73 | . | . | . | . | 37 | . | .
CC[N+](C)(CC)CC(=O)OCC1C(C)C=C(C)CC1C (stereo not drawn) | 55.5 | . | . | . | . | . | . | /
Cc1nnc(SCC(=O)Nc2sccc2C#N)s1 | 60.5 | . | . | . | . | 40.3 | . | .
CCC1SC2=NC(C)=C(C(=O)OCCOC)C(/C=C/c3ccccc3OC)N2C1=O (stereo not drawn) | 58.5 | . | . | . | . | . | . | /
CCCOc1ccc(N2C(=O)CC(N(CCc3ccc(OC)cc3)C(=O)c3ccccc3)C2=O)cc1 (stereo not drawn) | . | . | . | . | . | / | / | /
CCN(CC)S(=O)(=O)c1cccc(C(=O)Nc2ccc(S(=O)(=O)NC3=NCCCCC3)cc2)c1 | 55.7 | . | . | . | . | . | . | /
Cc1nc(C(F)(F)F)ccc1C(=O)N1CCCC1(C)C(=O)NCC(C)C (stereo not drawn) | / | . | / | . | / | / | / | /
COc1cc(/C=C2\C(=N)N3N=C(S(C)(=O)=O)SC3=NC2=O)ccc1OCCOc1ccc(C)cc1 | 67.1 | . | . | . | . | 36.3 | . | 9.7
CC(=O)Nc1ccc(NC(=O)CSc2ccc(-c3ccc4c(c3)OCO4)nn2)cc1 | . | . | . | . | . | / | / | /
CC(=O)NC1=NC(=O)/C(=C/c2cc(C)n(-c3cccc(C(=O)O)c3)c2C)S1 | 71.8 | . | / | . | / | 53.1 | . | 5.3
Cc1cc(/C=N/NC(=O)C(O)(c2ccccc2)c2ccccc2)c(C)n1-c1cccc(C(=O)O)c1 | . | . | . | . | . | / | / | /
c1ccc(-c2csc(N3CCCCCC3)n2)cc1 | . | . | . | . | . | / | / | /
O=C(N/N=C/C=C/c1ccco1)c1cnccn1 | . | . | . | . | . | / | / | /
O=C(NCc1csc2ccc(Cl)cc12)Nc1ccccc1 | . | . | . | . | . | / | / | /
Cc1noc(C)c1NC(=O)N(C)C[C@H]1Oc2c(NC(=O)c3ccncc3)cccc2C(=O)N([C@H](C)CO)C[C@@H]1C | 60.8 | . | / | . | / | . | . | /
COc1ccc2cc3c(N)nn(C(=O)Cc4ccccc4OC)c3nc2c1 | . | . | . | . | . | / | / | /
O=C(Cc1ccc(Cl)cc1)Nc1ccc2oc(=O)ccc2c1 | . | . | . | . | . | / | / | /
CC[n+]1ccc(C[n+]2ccccc2)c2ccccc21 | 96.9 | . | . | . | . | 86.2 | . | .
CCNC(=S)NNC(=O)c1ccccn1 | . | . | . | . | . | / | / | /
COc1cc2c(cc1/C=C1/NC(=O)N(CC(=O)Nc3ccccc3)C1=O)OCO2 | . | . | . | . | . | / | / | /
Nc1ccc(-c2ccc(N)c(C(=O)O)c2)cc1C(=O)O | 55 | . | . | . | . | . | . | /
SMILES | Scp1 inh | LMPTP block | PP5 primary | STEP block | PP1 counter | Scp-1 conf | MG interference | Scp1 DSF
O=C(N/N=C/c1sc(=O)n(-c2ccccc2)c1Cl)c1ccncc1 | . | . | . | . | . | / | / | /
COCc1cc(C)n(CC(=O)N/N=C/c2ccc(-c3ccc(Cl)c(C(=O)O)c3)o2)c(=O)c1C#N | 66.3 | . | . | . | . | 63.2 | . | .
Cc1ccc(NC(=O)CSc2nc(-c3ccco3)nc3cc(=O)[nH]n23)c(Cl)c1 | 71 | . | . | . | . | 48 | . | .
Cc1nnc(SCC2=C(C(=O)O)N3C(=O)C(NC(=O)COc4ccccc4)C3SC2)s1 (stereo not drawn) | 68 | . | / | . | / | 53 | . | .
COc1ccc2c(c1)c(=O)oc1cc(OCC(=O)N3CCc4ccccc4C3)ccc12 | 81 | 62 | . | . | . | 68 | . | .
O=C(Nc1nc2ccsc2c(=O)s1)c1ccc(F)cc1 | 95.7 | 64.8 | . | 97.6 | . | 51.0 | . | .
O=C(Nc1ccc2nn(-c3ccccc3)nc2c1)c1ccc(Br)o1 | 92.7 | . | . | . | . | 90.2 | . | .
Cc1ccc(NC(=O)CN2C(=O)CSc3ccc(S(=O)(=O)N4CCCCC4)cc32)cc1 | 56.0 | . | . | . | . | 56.5 | . | 46.9
Cc1nn(CC(=O)NCc2cccs2)c(=O)c2nn(-c3ccccc3)c(C)c12 | 50.7 | . | . | . | . | . | . | /
COc1cc(NC(=S)N2CCCC(CO)C2)cc(OC)c1 (stereo not drawn) | 70.1 | . | . | . | . | . | . | /
C[N+]1(CCOS(=O)C23CC4CC(CC(C4)C2)C3)CCOCC1 (stereo not drawn) | 105.0 | . | . | . | . | . | . | /
Nc1ncnc2c1ncn2[C@@H]1O[C@H](CNCc2ccc(OCC(=O)Nc3ccccn3)cc2)[C@@H](O)[C@H]1O | . | . | / | . | / | / | / | /
CCC(C)c1ccccc1NC(=O)c1[nH]c(C)c(C(C)=O)c1C (stereo not drawn) | 53.9 | . | . | . | . | . | . | /
COc1cccc(NC(=O)N2CCCC(C(=O)NC3CCCCC3C)C2)c1 (stereo not drawn) | . | . | . | . | . | / | / | /
COc1ccc(C(=O)COC(=O)C(CCSC)NC(=O)COc2ccccc2)c(OC)c1 (stereo not drawn) | . | . | . | . | . | / | / | /
Cc1ccc(C)c(S(=O)(=O)N2CCN(C(=O)c3cc(-c4cccs4)nn3-c3ccccc3)CC2)c1 | . | . | . | . | . | / | / | /
O=C(CC(=O)N/N=C/c1ccc(C(=O)O)cc1)NCCc1ccccc1 | . | . | . | . | . | / | / | /

Screens deposited in PubChem by several laboratories.
